# Assay outcomes: PubChem BioAssay, The Scripps Research Institute Molecular Screening Center
# Hits are enriched below; roughly 4.5% of the tested compounds scored in any of these assays.
# CHO parental Ca – counter-screen: ATP calcium response change in parental CHO cells; parental CHO-K1, ATP-induced calcium, Fluo-8 fluorescence; inhibition, % at 5.6 µM; 330,000 tested, 0.63% active; AID 463079;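 active means inhibition above that plate's mean sample inhibition plus 3 SD, cut at about 26% in these data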;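 further: 0% = ATP-challenged DMSO wells and 100% = DMSO wells without ATP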
#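 Assay system: untransfected parental CHO cell line. Also added: ATP agonist challenge. Dosing: one dose, 5.6 µM nominal. Measured by: Fluo-8 fluorescence. Read-out: % inhibition. Benchmarks: ATP wells versus no-ATP DMSO wells. Repeats: no replicates.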
# OX1R antag-1 – OX1R (human) antagonism; O43613; OX1R-expressing cells, FRET antagonist read-out; inhibition, % at 6.6 µM; 330,000 tested, 1.8% active; AID 485270; in the data active means inhibition mostly above about 38%, no sharp cut-off; inactive means mostly below about 40%;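 further: 0% = agonist challenge alone and 100% = reference antagonist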
# TAAR1 ag – human TAAR1 agonism; CHO RD-HGA16 TAAR1, Fluo-8 calcium fluorescence; vehicle wells 0%, saturating PEA agonist 100%; activation, % at 3 µM; 360,000 tested, 0.99% active;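 active means activation above the mean activation of all test compounds in the run plus 3 SD, cut at about 38% in these data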
# Target sequence (Q96RJ0 whole entry, looked up): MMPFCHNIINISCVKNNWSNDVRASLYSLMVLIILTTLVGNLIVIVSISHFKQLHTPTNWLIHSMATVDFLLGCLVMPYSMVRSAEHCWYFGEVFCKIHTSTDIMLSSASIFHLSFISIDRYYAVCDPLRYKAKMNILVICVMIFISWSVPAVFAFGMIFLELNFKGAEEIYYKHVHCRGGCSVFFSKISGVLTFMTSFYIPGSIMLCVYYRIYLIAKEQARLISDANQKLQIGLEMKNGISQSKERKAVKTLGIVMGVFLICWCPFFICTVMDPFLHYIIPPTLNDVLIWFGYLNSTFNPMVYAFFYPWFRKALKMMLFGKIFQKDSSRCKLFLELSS
#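 Test system: RD-HGA16 (CHO) cells co-expressing Gα16 and hTAAR1; dosing: one-point dosing at 3 µM (nominal); timing: 17-24 h seeding, 75 min 37 °C dye, 30 min RT; signal: kinetic Fluo-8 calcium fluorescence; read-out basis: % activation relative to PEA EC100 response; controls: DMSO and PEA EC100; replicates: n 1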
# OX1R antag-2 – blocks the human orexin 1 receptor. O43613. CHO/OX1R cells, Fluo-8 calcium fluorescence, orexin A. inhibition, % at 5 µM. 330,000 tested, 0.43% active;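 active means inhibition above its plate's threshold, mean inhibition of all tested compounds on the plate plus 3 SD, cut at about 37% in these data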;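 further: 0% = orexin A challenge wells and 100% = SB-334867-A antagonist wells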
# TAAR1 antag – antagonists of human TAAR1. Q96RJ0. CHO RD-HGA16 TAAR1, Fluo-8 calcium fluorescence, antagonist. inhibition, % at 3 µM. 360,000 tested, 1.5% active;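 active means inhibition above a per-plate cutoff, the mean inhibition of test compounds on that plate plus 3 SD, cut at about 49% in these data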;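 further: 0% = DMSO plus EC80 beta-PEA response and 100% = DMSO alone without agonist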
#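 test system = CHO RD-HGA16 cells bearing hTAAR1 | replication = singlicate | controls = DMSO-only wells and EC80 β-PEA-stimulated wells | reagent = EC80 β-phenethylamine stimulus | read-out basis = percent inhibition of PEA-evoked calcium signal, max/basal emission ratio | schedule = seeding 17-24 h prior, 75-min 37 °C, 30-min RT dye loading | signal = kinetic Fluo-8 calcium fluorescence measurement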
# GPR7 antag – antagonists of human GPR7 (neuropeptides B/W receptor 1); P48145; GPR7-expressing cells, fluorescence antagonist assay; inhibition, % at 4.4 µM; 290,000 tested, 1.1% active; in the data active means inhibition above about 16%, passing the limit was not always enough;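 further: cells stimulated with the agonist NPW; 0% = agonist with vehicle and 100% = vehicle without agonist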
# Target sequence (P48145 whole entry, looked up): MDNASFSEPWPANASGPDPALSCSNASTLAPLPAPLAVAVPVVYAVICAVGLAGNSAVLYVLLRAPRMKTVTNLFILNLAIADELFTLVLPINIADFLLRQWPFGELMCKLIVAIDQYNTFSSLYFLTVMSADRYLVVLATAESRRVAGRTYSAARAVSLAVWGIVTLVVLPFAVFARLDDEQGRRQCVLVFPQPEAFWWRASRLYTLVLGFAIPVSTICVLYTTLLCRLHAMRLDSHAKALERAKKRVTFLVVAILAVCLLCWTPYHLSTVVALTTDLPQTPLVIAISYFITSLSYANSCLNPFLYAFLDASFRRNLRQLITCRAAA
# OX1R HTRF conf – confirmation of human orexin 1 receptor antagonists, HTRF format | 1,800 tested, 49% active | inhibition, % at 6.6 µM | shares compounds with OX1R antag-1 | OX1R-expressing cells, HTRF antagonist assay; in the data active means inhibition above about 55%;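 further: CHO cells expressing OX1R stimulated with orexin A at about EC80; 0% = agonist challenge alone and 100% = reference antagonist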
# CHO-K1 HTRF – counter-screen for OX1R antagonists: effect in parental CHO-K1 cells. inhibition, % at 6.6 µM. 1,800 tested, 48% active. HTRF counterscreen. shares compounds with OX1R antag-1. AID 493232; in the data active means inhibition above about 17%;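 further: 0% = agonist challenge with vehicle and 100% = vehicle alone without agonist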
# Numbers without * were called inactive; · = not tested or not shown.
SMILES,CHO parental Ca,OX1R antag-1,TAAR1 ag,OX1R antag-2,TAAR1 antag,GPR7 antag,OX1R HTRF conf,CHO-K1 HTRF
Cn1c(O)c(N=NC(=O)c2ccccc2O)c2ccccc21,-10,121*,4,-13,14,-9,91*,29*
C#CCN(Cc1ccco1)C(=O)c1nnc2c3cc(OC)ccc3n(S(=O)(=O)c3ccc(OC)cc3)c2n1,·,·,0,·,-8,·,·,·
COc1ccc2oc(=O)c(C(=O)NCc3cccnc3)cc2c1,-21,83*,4,-24,-5,-11,35,40*
COc1ccccc1NC(=O)c1ccc(Br)c(S(=O)(=O)N2CCCC2)c1,11,20,2,-9,4,4,·,·
COc1ccc(-c2[nH]ncc2-c2cscn2)c(O)c1,-10,8,1,-1,17,5,·,·
O=C(Nc1ccc([N+](=O)[O-])cc1)C(=O)Nc1cccc(C(=O)O)c1,-6,79*,1,-6,-23,-6,36,32*
O=C(CSc1cccc2cccc(Cl)c12)NC1=NCCS1,-6,112*,6,2,10,3,35,9
Cn1c(=O)n(C)c2cc(/C=C3/SC(=O)N(CC(=O)N4CCOCC4)C3=O)ccc21,-4,83*,0,-6,-2,-3,53,54*
CC(C)(C)n1cnnc1Sc1ncccc1[N+](=O)[O-],-6,85*,3,-9,-8,-10,32,29*
CC(C)COC(=O)NCCCOC(=O)Nc1ccccc1,-12,31,0,-32,0,-8,·,·
CCNS(=O)(=O)c1ccc(CCC(=O)N2CCN(C(=O)OCC)CC2)cc1,-15,2,-1,-15,-8,-3,·,·
O=C1c2cccc3cccc(c23)C(=O)N1c1ccccn1,-12,99*,3,-12,-3,4,61*,60*
Cc1ccc2cc3cc(C(=O)NCCN4CCOCC4)oc3nc2c1,-8,117*,4,-6,1,5,46,38*
O=C(NCCCN1CCOCC1)c1sc2cc([N+](=O)[O-])ccc2c1Cl,-9,93*,·,-11,·,-2,39,56*
CCOc1ccc2c(c1)C(C)=CC(C)(C)N2S(=O)(=O)c1ccc(F)cc1,-12,23,-1,-11,-7,-18,·,·
Cc1ccccc1C1CC(c2ccccc2)Nc2ncnn21 (stereo not drawn),-17,2,3,-19,0,6,·,·
CCOC(=O)C1=C(COC(=O)c2ccc(Br)c(S(=O)(=O)N3CCOCC3)c2)NC(=O)NC1C (stereo not drawn),·,·,20,·,24,·,·,·
O=C(Nc1ccccc1)C(=O)Nc1cccnc1,-4,3,5,-12,-3,3,·,·
O=c1[nH]c2cc3c(cc2cc1CN(Cc1cccs1)Cc1nnnn1Cc1ccco1)OCCO3,-3,103*,12,0,-9,-7,11,4
O=C(NCc1ccccc1)C1Cc2c(-c3ccc4c(c3)OCO4)ccnc2O1 (stereo not drawn),·,·,-2,·,1,·,·,·
COC(=O)c1sccc1NC(=O)COc1ccccc1Cl,-35,79*,2,-101,28,0,56*,6
O=[N+]([O-])c1ccc(-[n+]2ccc3ccccc3c2)c([N+](=O)[O-])c1,-3,78*,16,-5,-3,·,47,60*
CNc1c(C(=O)O)ccc2c1C(=O)c1ccccc1C2=O,-3,111*,3,14,-6,-1,62*,86*
CC(=O)Nc1ccc(S(=O)(=O)NCC(=O)Nc2ccc3c(c2)OCO3)cc1,-11,6,1,-2,1,·,·,·
Cc1[nH]n(-c2ccccc2)c(=O)c1/C=N/Nc1nncc(-c2ccccc2)n1,-14,80*,-1,2,0,0,24,10
SMILES,CHO parental Ca,OX1R antag-1,TAAR1 ag,OX1R antag-2,TAAR1 antag,GPR7 antag,OX1R HTRF conf,CHO-K1 HTRF
COc1ccccc1CNC(=O)c1c(N)n(CCCN2CCOCC2)c2nc3ccccc3nc12,·,·,16,·,39,10,·,·
COc1cccc(N=Nc2c(=O)[nH]n3c(=O)cc(C)[nH]c23)c1,4,107*,-2,-2,-24,-6,41,48*
Cc1cccnc1-n1c(CCN2C(=O)c3ccccc3C2=O)nc2ccccc2c1=O,-19,92*,6,25,3,-2,85*,2
C=CCN1C(=O)c2cccc3c(N4CCCCC4)ccc(c23)C1=O,16,31,29,6,18,-12,·,·
COC(=O)c1cc2c(c3c4cc(OC)ccc4n(S(=O)(=O)c4ccc(OC)cc4)c13)C(=O)N(Cc1ccco1)C2,·,·,3,·,-30,·,·,·
COCCCn1c(=N)c(C(=O)NCC2CCCO2)cc2c(=O)n3ccccc3nc21 (stereo not drawn),-18,93*,10,-12,-2,-2,48,65*
COc1cc(CN2C[C@@H](CO)O[C@@H](n3cnc4c(N(C)C)ncnc43)C2)cc(OC)c1OC,·,·,9,·,-15,·,·,·
Cc1nn2c(N)c(-c3ccccc3)cnc2c1-c1ccccc1,-11,42,0,-9,10,-18,·,·
O=C(O)c1cccc(Nc2ccc3nonc3c2[N+](=O)[O-])c1,2,92*,0,-3,-12,-6,58*,97*
CCCNC(=O)C(NS(=O)(=O)c1cccc2nsnc12)c1ccccc1 (stereo not drawn),-20,98*,2,-31,-26,-1,64*,36*
CC1(C(=O)O)CCCN(C(=O)C2(c3ccc(Cl)cc3)CCCC2)C1 (stereo not drawn),·,·,2,·,-5,·,·,·
COC(=O)C1=C(C)N(Cc2ccc(Cl)cc2)C(=S)NC1c1ccc(Cl)cc1 (stereo not drawn),·,·,2,·,15,·,·,·
O=C(CCCN1C(=O)C2CCCCN2C1=O)N1CCN(c2ccc([N+](=O)[O-])cc2)CC1 (stereo not drawn),-6,79*,4,-11,8,-12,27,25*
COCCCn1c(=NC(C)=O)c(C#N)cc2c(=O)n3cccc(C)c3nc21,-22,23,-1,-4,-35,-5,·,·
O=c1c2cc(F)ccc2sn1-c1ccccc1Cl,·,·,32,·,-14,·,·,·
O=c1cc[nH]c2ccc([N+](=O)[O-])cc12,-13,122*,2,1,-13,3,51,61*
O=C(Nc1cccc(Cl)c1)Nc1ccc(Br)cc1F,10,82*,6,15,19,-2,36,15
Cc1cc2[nH]c(=O)c(=O)[nH]c2cc1S(=O)(=O)Nc1cccc(F)c1,-1,1,0,-10,-28,-7,·,·
